Measurements: ChEMBL document CHEMBL3351385, “Synthesis and preliminary mechanistic evaluation of 5-(p-tolyl)-1-(quinolin-2-yl)pyrazole-3-carboxylic acid amides with potent antiproliferative activity on human cancer cell lines” (Eur J Med Chem, 2014)
Calls of active or inactive are those of the source. The calls are words filed in the database; no cut-off is given here.

How the values were obtained:
[1] = target: CDK2/Cyclin A2 (Homo sapiens) (UniProt P24941+P20248); test: Inhibition of CDK2/Cyclin A (unknown origin) assessed as remaining enzyme activity at 10 uM by radioactive [33P]-ATP filter binding assay; assay type: protein-complex assay
Outline: (§1)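 A single 10 µM concentration was tested across a 140-kinase panel. Activity was measured by a radioactive 33P-ATP filter-binding assay run at the International Center for Kinase Profiling, University of Dundee.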

[2] = target: Myosin light chain kinase, smooth muscle (Homo sapiens) (UniProt Q15746); test: Inhibition of smMLCK (unknown origin) assessed as remaining enzyme activity at 10 uM by radioactive [33P]-ATP filter binding assay
[3] = target: Eukaryotic translation initiation factor 2-alpha kinase 3 (Homo sapiens) (UniProt Q9NZJ5); test: Inhibition of EIF2AK3 (unknown origin) assessed as remaining enzyme activity at 10 uM by radioactive [33P]-ATP filter binding assay; outline: as §1
[4] = target: Mitogen-activated protein kinase kinase kinase 11 (Homo sapiens) (UniProt Q16584); test: Inhibition of MLK3 (unknown origin) assessed as remaining enzyme activity at 10 uM by radioactive [33P]-ATP filter binding assay
[5] = target: Ephrin type-B receptor 1 (Homo sapiens) (UniProt P54762); test: Inhibition of EPHB1 (unknown origin) assessed as remaining enzyme activity at 10 uM by radioactive [33P]-ATP filter binding assay; outline: as §1
[6] = target: Vascular endothelial growth factor receptor (Homo sapiens) (UniProt P17948+P35916+P35968); test: Inhibition of VEGFR (unknown origin) assessed as remaining enzyme activity at 10 uM by radioactive [33P]-ATP filter binding assay; assay type: protein assay
Vascular endothelial growth factor receptor (Homo sapiens), sequence (P17948 whole entry, looked up): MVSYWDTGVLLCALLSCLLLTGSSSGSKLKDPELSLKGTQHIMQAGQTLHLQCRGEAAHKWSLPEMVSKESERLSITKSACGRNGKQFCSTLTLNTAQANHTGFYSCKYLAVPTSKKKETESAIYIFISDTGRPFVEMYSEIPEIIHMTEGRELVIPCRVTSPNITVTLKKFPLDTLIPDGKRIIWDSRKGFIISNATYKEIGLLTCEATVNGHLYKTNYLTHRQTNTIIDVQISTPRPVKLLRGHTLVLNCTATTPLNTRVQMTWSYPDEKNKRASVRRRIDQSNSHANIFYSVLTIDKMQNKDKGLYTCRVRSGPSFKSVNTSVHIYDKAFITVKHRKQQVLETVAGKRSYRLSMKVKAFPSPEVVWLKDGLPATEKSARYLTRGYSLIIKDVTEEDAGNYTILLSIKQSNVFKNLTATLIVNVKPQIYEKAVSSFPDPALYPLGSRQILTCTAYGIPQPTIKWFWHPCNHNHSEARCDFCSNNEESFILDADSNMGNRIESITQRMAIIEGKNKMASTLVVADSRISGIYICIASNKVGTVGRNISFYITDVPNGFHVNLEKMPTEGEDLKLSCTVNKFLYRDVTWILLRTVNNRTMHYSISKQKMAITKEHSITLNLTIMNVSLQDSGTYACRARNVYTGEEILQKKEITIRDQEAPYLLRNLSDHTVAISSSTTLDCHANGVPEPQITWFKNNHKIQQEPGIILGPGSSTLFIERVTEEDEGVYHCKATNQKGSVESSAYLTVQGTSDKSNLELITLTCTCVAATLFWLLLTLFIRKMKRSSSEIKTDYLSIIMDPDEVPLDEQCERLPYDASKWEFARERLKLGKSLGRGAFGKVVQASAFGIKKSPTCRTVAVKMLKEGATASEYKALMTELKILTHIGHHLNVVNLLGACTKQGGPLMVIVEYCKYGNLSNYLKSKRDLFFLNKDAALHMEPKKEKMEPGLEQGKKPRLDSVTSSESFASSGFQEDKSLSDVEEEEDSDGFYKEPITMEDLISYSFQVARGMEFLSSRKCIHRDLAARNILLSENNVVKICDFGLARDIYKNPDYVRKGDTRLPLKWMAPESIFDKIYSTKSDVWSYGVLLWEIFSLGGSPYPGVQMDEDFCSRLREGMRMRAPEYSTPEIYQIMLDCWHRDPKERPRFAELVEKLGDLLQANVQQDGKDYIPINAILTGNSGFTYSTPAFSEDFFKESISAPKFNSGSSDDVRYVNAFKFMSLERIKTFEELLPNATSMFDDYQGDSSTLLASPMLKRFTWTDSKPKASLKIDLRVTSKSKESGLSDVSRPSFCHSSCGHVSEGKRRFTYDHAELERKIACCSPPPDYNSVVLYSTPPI
Vascular endothelial growth factor receptor (Homo sapiens), sequence (P35916 whole entry, looked up): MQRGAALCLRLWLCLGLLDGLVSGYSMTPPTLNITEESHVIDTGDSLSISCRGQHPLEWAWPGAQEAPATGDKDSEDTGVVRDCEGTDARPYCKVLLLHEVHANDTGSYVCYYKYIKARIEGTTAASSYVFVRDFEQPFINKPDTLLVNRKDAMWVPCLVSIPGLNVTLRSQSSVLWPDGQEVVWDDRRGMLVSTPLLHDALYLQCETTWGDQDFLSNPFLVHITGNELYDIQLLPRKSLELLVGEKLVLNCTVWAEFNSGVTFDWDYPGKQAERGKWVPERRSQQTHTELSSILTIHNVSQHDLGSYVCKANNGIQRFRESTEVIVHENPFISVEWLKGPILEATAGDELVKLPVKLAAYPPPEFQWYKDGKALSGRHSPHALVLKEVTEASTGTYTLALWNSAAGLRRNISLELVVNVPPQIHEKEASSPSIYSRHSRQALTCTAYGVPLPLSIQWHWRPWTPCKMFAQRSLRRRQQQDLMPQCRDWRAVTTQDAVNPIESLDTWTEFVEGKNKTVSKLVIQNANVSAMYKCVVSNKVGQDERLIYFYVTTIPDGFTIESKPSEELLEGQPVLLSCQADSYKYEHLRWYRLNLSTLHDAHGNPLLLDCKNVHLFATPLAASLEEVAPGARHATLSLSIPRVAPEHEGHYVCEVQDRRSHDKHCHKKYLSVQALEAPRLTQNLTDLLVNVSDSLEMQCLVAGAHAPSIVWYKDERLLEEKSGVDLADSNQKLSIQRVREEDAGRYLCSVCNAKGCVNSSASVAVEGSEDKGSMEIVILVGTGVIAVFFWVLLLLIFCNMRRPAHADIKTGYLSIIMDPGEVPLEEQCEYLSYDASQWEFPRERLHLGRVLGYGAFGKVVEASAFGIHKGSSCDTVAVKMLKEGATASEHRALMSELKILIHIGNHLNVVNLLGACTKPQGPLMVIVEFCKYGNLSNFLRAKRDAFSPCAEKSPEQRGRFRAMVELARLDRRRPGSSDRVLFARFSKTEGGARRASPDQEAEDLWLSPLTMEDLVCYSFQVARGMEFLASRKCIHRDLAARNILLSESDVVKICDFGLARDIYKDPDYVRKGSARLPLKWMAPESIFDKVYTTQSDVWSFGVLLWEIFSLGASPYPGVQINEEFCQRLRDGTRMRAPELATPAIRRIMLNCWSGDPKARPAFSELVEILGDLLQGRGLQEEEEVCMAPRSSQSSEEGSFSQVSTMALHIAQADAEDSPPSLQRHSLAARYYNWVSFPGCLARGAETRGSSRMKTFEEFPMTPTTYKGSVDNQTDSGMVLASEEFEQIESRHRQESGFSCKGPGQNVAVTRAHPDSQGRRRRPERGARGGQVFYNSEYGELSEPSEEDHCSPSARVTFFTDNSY
Vascular endothelial growth factor receptor (Homo sapiens), sequence (P35968 whole entry, looked up): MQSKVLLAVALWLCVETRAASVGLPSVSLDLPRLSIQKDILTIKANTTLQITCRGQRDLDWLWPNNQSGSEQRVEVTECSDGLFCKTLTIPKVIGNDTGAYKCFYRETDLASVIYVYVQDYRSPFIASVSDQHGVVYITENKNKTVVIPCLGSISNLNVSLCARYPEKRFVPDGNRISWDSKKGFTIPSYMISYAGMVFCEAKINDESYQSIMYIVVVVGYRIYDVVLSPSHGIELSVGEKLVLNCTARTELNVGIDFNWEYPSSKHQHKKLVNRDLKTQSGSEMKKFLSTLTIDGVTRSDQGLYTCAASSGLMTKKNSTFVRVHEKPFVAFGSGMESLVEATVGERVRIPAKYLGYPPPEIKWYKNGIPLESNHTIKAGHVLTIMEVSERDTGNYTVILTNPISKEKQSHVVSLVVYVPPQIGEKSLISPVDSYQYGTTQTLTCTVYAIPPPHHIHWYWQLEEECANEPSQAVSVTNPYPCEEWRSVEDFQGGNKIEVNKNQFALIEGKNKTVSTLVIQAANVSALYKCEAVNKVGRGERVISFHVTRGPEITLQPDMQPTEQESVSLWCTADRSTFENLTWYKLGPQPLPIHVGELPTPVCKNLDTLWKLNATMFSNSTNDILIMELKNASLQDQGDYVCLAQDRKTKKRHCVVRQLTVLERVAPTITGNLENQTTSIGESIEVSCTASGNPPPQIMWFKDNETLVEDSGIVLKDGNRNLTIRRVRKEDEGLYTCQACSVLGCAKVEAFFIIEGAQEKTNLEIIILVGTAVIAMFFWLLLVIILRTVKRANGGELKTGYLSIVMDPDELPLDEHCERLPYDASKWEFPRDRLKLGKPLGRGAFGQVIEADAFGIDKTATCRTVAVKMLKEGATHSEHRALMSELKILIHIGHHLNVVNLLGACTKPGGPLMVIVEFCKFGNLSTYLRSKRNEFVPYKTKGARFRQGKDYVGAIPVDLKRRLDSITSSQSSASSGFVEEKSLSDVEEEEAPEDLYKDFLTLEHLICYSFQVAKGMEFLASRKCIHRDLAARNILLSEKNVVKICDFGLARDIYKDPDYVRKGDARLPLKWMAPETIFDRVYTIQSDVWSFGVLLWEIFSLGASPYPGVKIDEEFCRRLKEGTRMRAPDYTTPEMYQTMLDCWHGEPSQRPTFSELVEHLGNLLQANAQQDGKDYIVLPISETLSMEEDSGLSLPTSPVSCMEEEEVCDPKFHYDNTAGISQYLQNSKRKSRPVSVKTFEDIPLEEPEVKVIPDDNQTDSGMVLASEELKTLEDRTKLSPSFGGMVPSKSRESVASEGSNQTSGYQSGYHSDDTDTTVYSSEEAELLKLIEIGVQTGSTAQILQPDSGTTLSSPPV

[7] = target: CDK9/cyclin T1 (Homo sapiens) (UniProt O60563+P50750); test: Inhibition of CDK9/Cyclin-T1 (unknown origin) assessed as remaining enzyme activity at 10 uM by radioactive [33P]-ATP filter binding assay; assay type: protein-complex assay; outline: as §1
[8] = target: Serine/threonine-protein kinase Chk2 (Homo sapiens) (UniProt O96017); test: Inhibition of CHK2 (unknown origin) assessed as remaining enzyme activity at 10 uM by radioactive [33P]-ATP filter binding assay; outline: as §1
[9] = target: Serine/threonine-protein kinase WNK1 (Homo sapiens) (UniProt Q9H4A3); test: Inhibition of WNK1 (unknown origin) assessed as remaining enzyme activity at 10 uM by radioactive [33P]-ATP filter binding assay
[10] = target: Serine/threonine-protein kinase Chk1 (Homo sapiens) (UniProt O14757); test: Inhibition of CHK1 (unknown origin) assessed as remaining enzyme activity at 10 uM by radioactive [33P]-ATP filter binding assay; outline: as §1
[11] = target: Ribosomal protein S6 kinase alpha-3 (Homo sapiens) (UniProt P51812); test: Inhibition of RSK2 (unknown origin) assessed as remaining enzyme activity at 10 uM by radioactive [33P]-ATP filter binding assay
[12] = target: Homeodomain-interacting protein kinase 2 (Homo sapiens) (UniProt Q9H2X6); test: Inhibition of HIPK2 (unknown origin) assessed as remaining enzyme activity at 10 uM by radioactive [33P]-ATP filter binding assay
[13] = target: Serine/threonine-protein kinase PAK 6 (Homo sapiens) (UniProt Q9NQU5); test: Inhibition of PAK6 (unknown origin) assessed as remaining enzyme activity at 10 uM by radioactive [33P]-ATP filter binding assay
MCF7 = test: Cytotoxicity against human MCF7 cells after 72 hrs by SRB assay; assay type: functional, cell-based; settings: MCF7, 72 h
Outline: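 Cells kept in DMEM with 10% FCS and penicillin/streptomycin at 37°C, 5% CO2. 2000–3000 cells/well were seeded, and medium was refreshed the next day. DMSO solutions were added over 2.5–40 µM with matched DMSO-only controls for 72 h. Cells were then TCA-fixed, stained with 0.4% SRB in 1% acetic acid, solubilized in 10 mM Tris pH 8 and read at 515 nm. Data were normalized to DMSO wells and expressed as mean ±SD.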

[14] = target: Calcium/calmodulin-dependent protein kinase kinase 2 (Homo sapiens) (UniProt Q96RR4); test: Inhibition of CAMKKB (unknown origin) assessed as remaining enzyme activity at 10 uM by radioactive [33P]-ATP filter binding assay; outline: as §1
[15] = target: Serine/threonine-protein kinase pim-2 (Homo sapiens) (UniProt Q9P1W9); test: Inhibition of PIM2 (unknown origin) assessed as remaining enzyme activity at 10 uM by radioactive [33P]-ATP filter binding assay
[16] = target: Mitogen-activated protein kinase 10 (Homo sapiens) (UniProt P53779); test: Inhibition of JNK3 (unknown origin) assessed as remaining enzyme activity at 10 uM by radioactive [33P]-ATP filter binding assay
[17] = target: Mitogen-activated protein kinase kinase kinase 1 (Homo sapiens) (UniProt Q13233); test: Inhibition of MEKK1 (unknown origin) assessed as remaining enzyme activity at 10 uM by radioactive [33P]-ATP filter binding assay
[18] = target: Serine/threonine-protein kinase pim-1 (Homo sapiens) (UniProt P11309); test: Inhibition of PIM1 (unknown origin) assessed as remaining enzyme activity at 10 uM by radioactive [33P]-ATP filter binding assay
[19] = target: Fibroblast growth factor receptor 1 (Homo sapiens) (UniProt P11362); test: Inhibition of FGFR1 (unknown origin) assessed as remaining enzyme activity at 10 uM by radioactive [33P]-ATP filter binding assay; outline: as §1
[20] = Induction of cell cycle arrest in human Mahlavu cells assessed as accumulation at G0/G1 phase at cytotoxic IC50 level after 48 hrs by propidium iodide staining based FACS method; assay type: functional
[21] = target: Maternal embryonic leucine zipper kinase (Homo sapiens) (UniProt Q14680); test: Inhibition of MELK (unknown origin) assessed as remaining enzyme activity at 10 uM by radioactive [33P]-ATP filter binding assay
[22] = target: Eukaryotic elongation factor 2 kinase (Homo sapiens) (UniProt O00418); test: Inhibition of EF2K (unknown origin) assessed as remaining enzyme activity at 10 uM by radioactive [33P]-ATP filter binding assay; outline: as §1
Huh-7 = test: Induction of cell death in human HuH7 cells assessed as induction of intracytoplasmic vacuoles at cytotoxic IC50 level after 72 hrs by inverted light microscopy; assay type: functional, cell-based
Outline: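 They were viewed under an inverted light microscope at 20× for death morphology, including intracytoplasmic vacuoles.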

[23] = target: Serine/threonine-protein kinase tousled-like 1 (Homo sapiens) (UniProt Q9UKI8); test: Inhibition of TLK1 (unknown origin) assessed as remaining enzyme activity at 10 uM by radioactive [33P]-ATP filter binding assay
[24] = target: Serine/threonine-protein kinase BRSK1 (Homo sapiens) (UniProt Q8TDC3); test: Inhibition of BRSK1 (unknown origin) assessed as remaining enzyme activity at 10 uM by radioactive [33P]-ATP filter binding assay; outline: as §1
Serine/threonine-protein kinase BRSK1 (Homo sapiens), sequence (Q8TDC3 whole entry): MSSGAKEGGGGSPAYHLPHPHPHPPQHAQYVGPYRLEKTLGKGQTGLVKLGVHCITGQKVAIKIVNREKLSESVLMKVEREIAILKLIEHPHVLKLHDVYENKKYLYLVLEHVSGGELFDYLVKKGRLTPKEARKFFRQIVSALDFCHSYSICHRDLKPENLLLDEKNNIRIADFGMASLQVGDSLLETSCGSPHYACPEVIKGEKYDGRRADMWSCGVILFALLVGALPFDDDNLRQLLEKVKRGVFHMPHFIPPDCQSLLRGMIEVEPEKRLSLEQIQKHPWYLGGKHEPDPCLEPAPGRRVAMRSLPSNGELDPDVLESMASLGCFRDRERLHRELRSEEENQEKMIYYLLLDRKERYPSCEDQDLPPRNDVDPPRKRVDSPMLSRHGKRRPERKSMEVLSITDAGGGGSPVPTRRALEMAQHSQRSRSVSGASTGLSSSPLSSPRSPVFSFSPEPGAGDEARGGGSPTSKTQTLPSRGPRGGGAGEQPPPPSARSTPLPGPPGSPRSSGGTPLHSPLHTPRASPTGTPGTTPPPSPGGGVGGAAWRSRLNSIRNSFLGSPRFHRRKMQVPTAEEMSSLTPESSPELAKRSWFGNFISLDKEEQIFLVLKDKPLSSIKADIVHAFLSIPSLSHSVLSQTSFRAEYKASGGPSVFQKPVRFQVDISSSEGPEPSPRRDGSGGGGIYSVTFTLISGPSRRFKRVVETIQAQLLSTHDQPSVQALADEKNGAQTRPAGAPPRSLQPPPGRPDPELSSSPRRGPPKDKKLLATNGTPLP

[25] = target: Interleukin-1 receptor-associated kinase 4 (Homo sapiens) (UniProt Q9NWZ3); test: Inhibition of IRAK4 (unknown origin) assessed as remaining enzyme activity at 10 uM by radioactive [33P]-ATP filter binding assay
[26] = target: Mitogen-activated protein kinase 15 (Homo sapiens) (UniProt Q8TD08); test: Inhibition of ERK8 (unknown origin) assessed as remaining enzyme activity at 10 uM by radioactive [33P]-ATP filter binding assay; outline: as §1

`Cc1ccc(-c2cc(C(=O)Nc3ccnc(Cl)c3)nn2-c2ccc3ccccc3n2)cc1` gave an Activity [1] of 102%, an Activity [2] of 103% and an Activity [3] of 96%. The Activity [4] was 76%, the Activity [5] was 128% and the Activity [6] was 92%. For the same molecule, the Activity [7] was 113%, the Activity [8] was 94% and the Activity [9] was 106%. The Activity [10] was 85%, the Activity [11] was 86% and the Activity [12] was 124%. For the same molecule, the Activity [13] was 104%, the IC50 (MCF7) was 3.3 µM and the Activity [14] was 85%. The Activity [15] was 114%, the Activity [16] was 95% and the Activity [17] was 113%. The Activity [18] was 118%, the Activity [19] was 127% and the Activity [20] was 58.7%. For the same molecule, the Activity [21] was 98%, the Activity [22] was 97% and the Activity (Huh-7) was “Active”. The Activity [23] was 114%, the Activity [24] was 108% and the Activity [25] was 90%. For the same molecule, the Activity [26] was 106%.
